# According to ChEMBL document CHEMBL5705905, “Pharmacological targeting of kinases MST1 and MST2 augments tissue repair and regeneration” (Sci Transl Med, 2016):
# The source made the active and inactive calls. The calls are words filed in the database; no cut-off is given here.
# Tests used:
# [1] = biological target: NT-3 growth factor receptor (Homo sapiens) (UniProt Q16288); assay: Inhibition of TRKC (unknown origin) assessed as remaining activity at 1 uM by Kinome scan method relative to control
# [2] = biological target: Serine/threonine-protein kinase Nek9 (Homo sapiens) (UniProt Q8TD19); assay: Inhibition of NEK9 (unknown origin) assessed as remaining activity at 1 uM by Kinome scan method relative to control
# [3] = biological target: Serine/threonine-protein kinase 26 (Homo sapiens, UniProt Q9P289); assay: Inhibition of MST4 (unknown origin) in presence of ATP by enzymatic assay
# [4] = biological target: Mitogen-activated protein kinase kinase kinase 13 (Homo sapiens) (UniProt O43283); assay: Inhibition of LZK (unknown origin) assessed as remaining activity at 1 uM by Kinome scan method relative to control
# Homo sapiens = species on record: Homo sapiens; assay: Inhibition of recombinant His-tagged full-length MST1 Y101F/D109A mutant (unknown origin) expressing in Escherichia coli assessed as GST-tagged MOB1 phosphorylation level at 0.01 to 1 uM incubated for 15 min by immunoblot analysis; details: dose 0.01-1 µM
# [5] = biological target: Mitogen-activated protein kinase kinase kinase 3 (Homo sapiens, UniProt Q99759); assay: Binding affinity to MAP3K3 (unknown origin) assessed as dissociation constant
# [6] = biological target: Tyrosine-protein kinase ZAP-70 (Homo sapiens) (UniProt P43403); assay: Inhibition of ZAP70 (unknown origin) assessed as remaining activity at 1 uM by Kinome scan method relative to control
# Sequence of Tyrosine-protein kinase ZAP-70 (Homo sapiens) (P43403 whole entry): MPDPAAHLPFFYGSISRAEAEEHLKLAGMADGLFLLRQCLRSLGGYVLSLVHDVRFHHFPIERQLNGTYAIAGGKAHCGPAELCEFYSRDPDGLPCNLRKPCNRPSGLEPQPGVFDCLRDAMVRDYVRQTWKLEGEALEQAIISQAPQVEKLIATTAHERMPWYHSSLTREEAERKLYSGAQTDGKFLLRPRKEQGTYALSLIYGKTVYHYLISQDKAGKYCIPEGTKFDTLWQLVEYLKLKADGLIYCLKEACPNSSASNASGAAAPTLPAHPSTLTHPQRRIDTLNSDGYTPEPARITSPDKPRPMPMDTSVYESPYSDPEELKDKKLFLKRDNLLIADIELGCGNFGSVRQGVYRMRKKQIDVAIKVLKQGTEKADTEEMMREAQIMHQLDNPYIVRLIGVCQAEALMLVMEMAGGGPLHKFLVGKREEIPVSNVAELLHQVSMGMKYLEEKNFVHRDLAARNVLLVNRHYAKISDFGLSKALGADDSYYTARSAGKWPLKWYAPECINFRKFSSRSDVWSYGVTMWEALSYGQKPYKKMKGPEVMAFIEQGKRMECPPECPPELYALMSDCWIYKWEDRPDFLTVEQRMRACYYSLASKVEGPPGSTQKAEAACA
# [7] = biological target: Serine/threonine-protein kinase B-raf (Homo sapiens) (UniProt P15056); assay: Inhibition of BRAF (unknown origin) assessed as remaining activity at 1 uM by Kinome scan method relative to control
# Procedure, shortened: (§1)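 Active-site-dependent competition-binding (KINOMEscan) panel of 468 kinases, test compound at 1 μM (from a 10 mM DMSO stock). Read-out is ctrl% = (test signal − positive control signal)/(negative control signal − positive control signal) × 100. DMSO is the negative control (100%) and a control compound is the positive control (0%). Lower ctrl% means tighter binding.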
# [8] = biological target: Phosphatidylinositol 3-kinase C2 domain-containing subunit gamma (Homo sapiens) (UniProt O75747); assay: Inhibition of PIK3C2G (unknown origin) assessed as remaining activity at 1 uM by Kinome scan method relative to control
# [9] = biological target: Angiopoietin-1 receptor (Homo sapiens) (UniProt Q02763); assay: Inhibition of TIE2 (unknown origin) assessed as remaining activity at 1 uM by Kinome scan method relative to control
# Sequence of Angiopoietin-1 receptor (Homo sapiens) (Q02763 whole entry): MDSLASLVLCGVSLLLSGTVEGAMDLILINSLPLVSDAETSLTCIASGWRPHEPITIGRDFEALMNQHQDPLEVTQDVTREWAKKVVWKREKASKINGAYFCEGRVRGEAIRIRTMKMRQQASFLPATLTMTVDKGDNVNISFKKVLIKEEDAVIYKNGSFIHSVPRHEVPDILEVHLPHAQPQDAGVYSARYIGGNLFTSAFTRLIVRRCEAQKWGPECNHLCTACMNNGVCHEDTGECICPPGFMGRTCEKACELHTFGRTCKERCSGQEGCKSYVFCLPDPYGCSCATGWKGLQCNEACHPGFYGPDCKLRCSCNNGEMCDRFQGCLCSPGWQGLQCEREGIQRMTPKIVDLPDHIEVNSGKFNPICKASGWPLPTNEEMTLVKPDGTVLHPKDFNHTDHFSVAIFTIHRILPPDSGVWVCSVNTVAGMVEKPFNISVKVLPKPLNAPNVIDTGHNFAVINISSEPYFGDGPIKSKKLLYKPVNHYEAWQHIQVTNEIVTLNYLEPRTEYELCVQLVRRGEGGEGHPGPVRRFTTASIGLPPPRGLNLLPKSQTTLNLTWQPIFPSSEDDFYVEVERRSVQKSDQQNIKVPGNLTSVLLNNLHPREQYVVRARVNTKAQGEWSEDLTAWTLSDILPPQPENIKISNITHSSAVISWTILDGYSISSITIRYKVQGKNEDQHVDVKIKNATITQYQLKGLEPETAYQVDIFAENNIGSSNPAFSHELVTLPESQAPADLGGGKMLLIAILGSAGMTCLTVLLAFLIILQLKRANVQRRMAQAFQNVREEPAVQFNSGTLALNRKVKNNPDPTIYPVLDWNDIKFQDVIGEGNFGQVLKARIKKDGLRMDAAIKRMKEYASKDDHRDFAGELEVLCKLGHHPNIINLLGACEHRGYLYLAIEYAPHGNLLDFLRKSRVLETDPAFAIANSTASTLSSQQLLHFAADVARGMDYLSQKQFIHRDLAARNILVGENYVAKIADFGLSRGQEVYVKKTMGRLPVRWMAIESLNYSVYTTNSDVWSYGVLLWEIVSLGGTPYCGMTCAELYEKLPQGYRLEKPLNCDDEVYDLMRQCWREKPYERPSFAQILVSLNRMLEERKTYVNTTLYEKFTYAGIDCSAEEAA
# [10] = biological target: Tyrosine-protein kinase ITK/TSK (Homo sapiens) (UniProt Q08881); assay: Inhibition of ITK (unknown origin) assessed as remaining activity at 1 uM by Kinome scan method relative to control
# [11] = biological target: Serine/threonine-protein kinase TNNI3K (Homo sapiens) (UniProt Q59H18); assay: Inhibition of TNNI3K (unknown origin) assessed as remaining activity at 1 uM by Kinome scan method relative to control
# Sequence of Serine/threonine-protein kinase TNNI3K (Homo sapiens) (Q59H18 whole entry): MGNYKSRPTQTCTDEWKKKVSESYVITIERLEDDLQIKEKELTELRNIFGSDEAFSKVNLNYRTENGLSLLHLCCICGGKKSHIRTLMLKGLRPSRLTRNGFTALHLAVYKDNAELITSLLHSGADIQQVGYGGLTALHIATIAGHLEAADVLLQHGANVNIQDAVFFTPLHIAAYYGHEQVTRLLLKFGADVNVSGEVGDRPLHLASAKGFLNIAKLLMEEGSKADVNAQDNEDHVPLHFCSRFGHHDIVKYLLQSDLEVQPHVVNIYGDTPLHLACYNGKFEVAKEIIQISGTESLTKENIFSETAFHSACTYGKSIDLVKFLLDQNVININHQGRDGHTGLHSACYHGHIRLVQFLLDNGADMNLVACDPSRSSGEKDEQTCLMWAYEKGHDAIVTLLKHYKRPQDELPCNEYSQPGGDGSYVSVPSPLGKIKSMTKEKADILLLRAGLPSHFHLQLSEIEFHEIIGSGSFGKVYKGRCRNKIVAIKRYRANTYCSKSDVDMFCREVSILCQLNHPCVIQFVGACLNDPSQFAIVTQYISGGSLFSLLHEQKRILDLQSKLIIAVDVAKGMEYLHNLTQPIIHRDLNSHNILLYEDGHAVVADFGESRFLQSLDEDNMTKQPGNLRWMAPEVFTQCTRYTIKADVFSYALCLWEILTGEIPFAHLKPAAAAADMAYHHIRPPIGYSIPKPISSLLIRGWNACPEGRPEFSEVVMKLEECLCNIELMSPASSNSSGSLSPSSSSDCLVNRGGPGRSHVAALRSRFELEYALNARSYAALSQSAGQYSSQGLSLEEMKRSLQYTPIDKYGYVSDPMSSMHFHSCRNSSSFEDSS
# [12] = biological target: Serine/threonine-protein kinase TAO1 (Homo sapiens, UniProt Q7L7X3); assay: Inhibition of TAOK1 (unknown origin) in presence of ATP by enzymatic assay
# [13] = biological target: Mitogen-activated protein kinase 7 (Homo sapiens) (UniProt Q13164); assay: Inhibition of ERK5 (unknown origin) assessed as remaining activity at 1 uM by Kinome scan method relative to control
# [14] = biological target: Mitogen-activated protein kinase kinase kinase 9 (Homo sapiens) (UniProt P80192); assay: Inhibition of MLK1 (unknown origin) assessed as remaining activity at 1 uM by Kinome scan method relative to control
# [15] = AUC (0 to infinity) in male Sprague-Dawley rat at 5 mg/kg, iv measured for 24 hrs by LC-MS/MS analysis; assay type: ADME, organism-based; details: in vivo
# Procedure, shortened: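 Sprague-Dawley rats, single intravenous or oral dose. Parameters (half-life, AUC, bioavailability) reported in a supplementary table.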
# [16] = biological target: Serine/threonine-protein kinase D2 (Homo sapiens) (UniProt Q9BZL6); assay: Inhibition of PRKD2 (unknown origin) assessed as remaining activity at 1 uM by Kinome scan method relative to control
# [17] = biological target: Mitogen-activated protein kinase 10 (Homo sapiens) (UniProt P53779); assay: Inhibition of JNK3 (unknown origin) assessed as remaining activity at 1 uM by Kinome scan method relative to control
# [18] = biological target: Serine/threonine-protein kinase WNK1 (Homo sapiens) (UniProt Q9H4A3); assay: Inhibition of WNK1 (unknown origin) assessed as remaining activity at 1 uM by Kinome scan method relative to control
# [19] = biological target: Serine/threonine-protein kinase RIO3 (Homo sapiens) (UniProt O14730); assay: Inhibition of RIOK3 (unknown origin) assessed as remaining activity at 1 uM by Kinome scan method relative to control
# [20] = biological target: Serine/threonine-protein kinase 38-like (Homo sapiens) (UniProt Q9Y2H1); assay: Inhibition of NDR2 (unknown origin) assessed as remaining activity at 1 uM by Kinome scan method relative to control
# Sequence of Serine/threonine-protein kinase 38-like (Homo sapiens) (Q9Y2H1 2-464 limits assumed): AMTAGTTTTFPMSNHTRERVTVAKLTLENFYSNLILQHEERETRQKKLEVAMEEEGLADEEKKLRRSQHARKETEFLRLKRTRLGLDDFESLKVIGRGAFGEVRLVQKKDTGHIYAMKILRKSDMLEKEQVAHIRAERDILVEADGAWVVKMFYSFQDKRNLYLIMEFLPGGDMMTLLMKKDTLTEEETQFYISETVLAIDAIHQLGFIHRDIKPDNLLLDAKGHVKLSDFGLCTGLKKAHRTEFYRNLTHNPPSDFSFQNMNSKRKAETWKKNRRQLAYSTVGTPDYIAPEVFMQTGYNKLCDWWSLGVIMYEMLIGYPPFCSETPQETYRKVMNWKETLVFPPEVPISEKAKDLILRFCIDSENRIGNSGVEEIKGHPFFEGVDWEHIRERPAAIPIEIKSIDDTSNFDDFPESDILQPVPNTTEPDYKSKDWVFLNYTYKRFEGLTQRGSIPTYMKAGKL
# [21] = biological target: Phosphatidylinositol 4,5-bisphosphate 3-kinase catalytic subunit alpha isoform (Homo sapiens, UniProt P42336, H1047L); assay: Binding affinity to PIK3CA H1047L mutant (unknown origin) assessed as dissociation constant
# Sequence of Phosphatidylinositol 4,5-bisphosphate 3-kinase catalytic subunit alpha isoform (P42336 whole entry H1047L, canonical isoform): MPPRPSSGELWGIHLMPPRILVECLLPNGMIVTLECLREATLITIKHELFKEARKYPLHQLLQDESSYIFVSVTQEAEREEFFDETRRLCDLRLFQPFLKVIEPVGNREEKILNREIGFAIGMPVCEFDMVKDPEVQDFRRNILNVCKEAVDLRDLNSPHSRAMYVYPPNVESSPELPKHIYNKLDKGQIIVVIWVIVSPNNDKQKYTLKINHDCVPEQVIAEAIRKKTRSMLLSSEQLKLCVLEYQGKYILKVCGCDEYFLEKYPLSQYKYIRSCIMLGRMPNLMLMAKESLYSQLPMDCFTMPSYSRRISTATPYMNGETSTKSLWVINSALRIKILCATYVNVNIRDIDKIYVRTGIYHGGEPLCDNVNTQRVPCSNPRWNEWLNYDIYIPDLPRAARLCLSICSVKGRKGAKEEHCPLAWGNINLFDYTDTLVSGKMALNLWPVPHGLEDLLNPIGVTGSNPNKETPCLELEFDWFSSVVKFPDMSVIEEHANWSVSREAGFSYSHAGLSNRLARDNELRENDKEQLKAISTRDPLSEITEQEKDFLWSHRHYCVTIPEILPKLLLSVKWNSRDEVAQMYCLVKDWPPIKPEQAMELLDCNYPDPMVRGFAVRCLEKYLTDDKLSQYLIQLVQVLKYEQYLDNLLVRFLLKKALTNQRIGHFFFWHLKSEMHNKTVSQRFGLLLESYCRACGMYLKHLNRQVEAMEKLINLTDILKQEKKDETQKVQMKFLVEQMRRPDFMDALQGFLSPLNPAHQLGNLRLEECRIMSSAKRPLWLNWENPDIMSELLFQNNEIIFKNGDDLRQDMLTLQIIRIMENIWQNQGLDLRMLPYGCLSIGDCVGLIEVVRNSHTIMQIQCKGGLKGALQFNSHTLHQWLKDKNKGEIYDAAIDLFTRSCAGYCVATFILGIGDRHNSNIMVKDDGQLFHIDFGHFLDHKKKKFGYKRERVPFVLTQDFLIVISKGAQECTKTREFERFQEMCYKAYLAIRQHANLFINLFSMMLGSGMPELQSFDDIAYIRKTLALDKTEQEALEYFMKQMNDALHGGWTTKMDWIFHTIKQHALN
# [22] = system: Tyrosine-protein kinase ABL1 (Homo sapiens), P00519 [F317I]; assay: Inhibition of ABL1 F317I mutant (unknown origin) assessed as remaining activity at 1 uM by Kinome scan method relative to control; procedure, shortened: as §1
# [23] = biological target: LIM domain kinase 1 (Homo sapiens) (UniProt P53667); assay: Inhibition of LIMK1 (unknown origin) assessed as remaining activity at 1 uM by Kinome scan method relative to control
# Aurora kinase A = Aurora kinase A (Homo sapiens, UniProt O14965); assay: Inhibition of AURKA (unknown origin) in presence of ATP by enzymatic assay
# [24] = biological target: Discoidin domain-containing receptor 2 (Homo sapiens) (UniProt Q16832); assay: Inhibition of DDR2 (unknown origin) assessed as remaining activity at 1 uM by Kinome scan method relative to control
# [25] = biological target: cAMP-dependent protein kinase catalytic subunit alpha (Homo sapiens) (UniProt P17612); assay: Inhibition of PKAC-alpha (unknown origin) assessed as remaining activity at 1 uM by Kinome scan method relative to control
# [26] = biological target: Ribosomal protein S6 kinase alpha-5 (Homo sapiens) (UniProt O75582); assay: Inhibition of N-terminal kinase domain RPS6KA5 (unknown origin) assessed as remaining activity at 1 uM by Kinome scan method relative to control
# [27] = biological target: Ephrin type-A receptor 1 (Homo sapiens) (UniProt P21709); assay: Inhibition of EPHA1 (unknown origin) assessed as remaining activity at 1 uM by Kinome scan method relative to control
# Sequence of Ephrin type-A receptor 1 (Homo sapiens) (P21709 whole entry): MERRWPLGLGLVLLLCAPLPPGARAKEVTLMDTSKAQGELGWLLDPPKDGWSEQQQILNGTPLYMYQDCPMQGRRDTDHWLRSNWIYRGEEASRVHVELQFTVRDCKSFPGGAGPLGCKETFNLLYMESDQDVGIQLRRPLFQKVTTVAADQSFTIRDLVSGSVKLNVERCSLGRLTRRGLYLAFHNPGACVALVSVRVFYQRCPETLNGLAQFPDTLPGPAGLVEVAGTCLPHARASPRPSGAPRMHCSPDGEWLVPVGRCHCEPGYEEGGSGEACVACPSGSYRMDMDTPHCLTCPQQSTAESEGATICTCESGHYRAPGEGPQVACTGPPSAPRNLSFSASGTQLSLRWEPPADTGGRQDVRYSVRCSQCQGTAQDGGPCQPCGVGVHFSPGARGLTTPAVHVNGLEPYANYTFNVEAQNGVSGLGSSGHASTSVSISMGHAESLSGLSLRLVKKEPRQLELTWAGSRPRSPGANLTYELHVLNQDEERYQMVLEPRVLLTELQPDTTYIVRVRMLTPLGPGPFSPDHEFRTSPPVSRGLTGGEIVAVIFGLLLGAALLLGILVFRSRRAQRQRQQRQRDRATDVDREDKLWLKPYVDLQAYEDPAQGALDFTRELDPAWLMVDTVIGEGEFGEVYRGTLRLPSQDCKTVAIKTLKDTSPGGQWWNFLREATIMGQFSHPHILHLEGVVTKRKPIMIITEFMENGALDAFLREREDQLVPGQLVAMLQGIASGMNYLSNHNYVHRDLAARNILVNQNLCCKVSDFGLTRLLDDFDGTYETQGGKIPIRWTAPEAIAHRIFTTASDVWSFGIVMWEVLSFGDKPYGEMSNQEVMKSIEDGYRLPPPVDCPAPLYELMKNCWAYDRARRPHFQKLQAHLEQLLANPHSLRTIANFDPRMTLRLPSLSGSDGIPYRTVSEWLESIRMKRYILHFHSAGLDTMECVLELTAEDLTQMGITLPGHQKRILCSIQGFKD
compound,measurement,setting,value
CN1C(=O)c2sccc2N(C)c2nc(Nc3ccc(S(N)(=O)=O)cc3)ncc21,Activity,[1],55%
same,Activity,[2],94%
same,IC50,[3],27.3 nM
same,Activity,[4],86%
same,inhibition,Homo sapiens,Active
same,Kd,[5],27 nM
same,Activity,[6],90%
same,Activity,[7],100%
same,Activity,[8],100%
same,Activity,[9],74%
same,Activity,[10],97%
same,Activity,[11],100%
same,IC50,[12],165 nM
same,Activity,[13],60%
same,Activity,[14],100%
same,AUC(0-inf),[15],1270 ng·h/mL
same,Activity,[16],87%
same,Activity,[17],82%
same,Activity,[18],97%
same,Activity,[19],100%
same,Activity,[20],82%
same,Kd,[21],34 nM
same,Activity,[22],40%
same,Activity,[23],96%
same,IC50,Aurora kinase A,19.4 nM
same,Activity,[24],100%
same,Activity,[25],97%
same,Activity,[26],97%
same,Activity,[27],92%
